Laboratory results from ChEMBL document CHEMBL1147577, “Design, synthesis, and SAR of anthranilamide-based factor Xa inhibitors incorporating substituted biphenyl P4 motifs” (Bioorg Med Chem Lett, 2004).

How the values were obtained:
Coagulation factor X [1] = biological target: T1, Coagulation factor X (Homo sapiens, UniProt P00742); assay: Inhibitory concentration against coagulation factor Xa.
Coagulation factor X [2] = biological target: T1, Coagulation factor X; assay: Concentration required to double the lag time of maximum thrombin generation in human plasma-based thrombin generation assay.; format: functional, cell-free
In short: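 Human plasma treated with reptilase, mixed with inhibitor serially diluted from DMSO stock, then chromogenic substrate H-b-Ala-Gly-Arg-p-nitroanilide and CaCl2. Thrombin generation started with 640 pmol/L recombinant tissue factor. Absorbance at 405 nm followed at 37 °C for 22 min. Reported as 2XTG, the inhibitor concentration that doubles the time to maximum thrombin generation.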

[3] = Oral bioavailability in rat; format: ADME, organism-based; conditions: in vivo
In short: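 Sprague–Dawley rats given 6 mg/kg orally, with oral bioavailability calculated.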

Coagulation factor X [4] = biological target: T1, Coagulation factor X; assay: Inhibition of Coagulation factor X
Kallikrein-1 = Kallikrein-1 (Homo sapiens, UniProt P06870); assay: Inhibitory activity against kallikrein was determined
[5] = biological target: Vitamin K-dependent protein C (Homo sapiens, UniProt P04070); assay: Inhibitory activity against activated protein C was determined
[6] = biological target: Tissue-type plasminogen activator (Homo sapiens, UniProt P00750); assay: Inhibitory activity against tissue type plasminogen activator was determined
Serine protease 1 = Serine protease 1 (Homo sapiens, UniProt P07477); assay: Inhibitory concentration against trypsin was determined
[7] = biological target: Plasminogen (Homo sapiens) (UniProt P00747); assay: Inhibitory activity against plasmin was determined
Sequence of Plasminogen (Homo sapiens) (P00747 whole entry, looked up): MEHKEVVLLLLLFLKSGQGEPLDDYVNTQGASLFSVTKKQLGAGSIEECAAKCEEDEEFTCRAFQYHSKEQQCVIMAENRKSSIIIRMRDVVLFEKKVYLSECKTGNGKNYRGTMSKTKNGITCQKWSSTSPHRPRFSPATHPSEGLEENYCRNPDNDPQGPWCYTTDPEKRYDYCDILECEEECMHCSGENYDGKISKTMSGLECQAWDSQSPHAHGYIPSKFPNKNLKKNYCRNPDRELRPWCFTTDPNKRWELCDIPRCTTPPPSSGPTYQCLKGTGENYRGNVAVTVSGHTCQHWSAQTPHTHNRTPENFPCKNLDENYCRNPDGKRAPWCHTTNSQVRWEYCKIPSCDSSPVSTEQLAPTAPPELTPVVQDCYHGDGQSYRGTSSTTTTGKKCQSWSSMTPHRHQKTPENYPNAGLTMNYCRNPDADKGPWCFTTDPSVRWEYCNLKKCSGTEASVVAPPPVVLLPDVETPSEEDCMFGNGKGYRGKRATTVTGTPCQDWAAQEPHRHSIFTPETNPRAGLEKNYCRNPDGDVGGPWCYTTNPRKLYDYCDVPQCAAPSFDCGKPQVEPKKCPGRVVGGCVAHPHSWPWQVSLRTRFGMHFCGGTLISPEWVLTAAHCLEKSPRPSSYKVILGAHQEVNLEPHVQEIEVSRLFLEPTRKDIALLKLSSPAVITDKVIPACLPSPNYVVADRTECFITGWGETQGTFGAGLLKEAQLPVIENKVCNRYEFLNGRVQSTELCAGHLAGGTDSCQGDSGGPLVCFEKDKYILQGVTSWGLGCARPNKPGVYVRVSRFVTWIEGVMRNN

T1 sequence (P00742 41-179 limits assumed): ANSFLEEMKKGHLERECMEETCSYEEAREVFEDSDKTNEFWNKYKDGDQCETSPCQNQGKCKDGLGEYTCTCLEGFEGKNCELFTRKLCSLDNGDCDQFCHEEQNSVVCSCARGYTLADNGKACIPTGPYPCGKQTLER
T1 sequence (P00742 235-488 limits assumed): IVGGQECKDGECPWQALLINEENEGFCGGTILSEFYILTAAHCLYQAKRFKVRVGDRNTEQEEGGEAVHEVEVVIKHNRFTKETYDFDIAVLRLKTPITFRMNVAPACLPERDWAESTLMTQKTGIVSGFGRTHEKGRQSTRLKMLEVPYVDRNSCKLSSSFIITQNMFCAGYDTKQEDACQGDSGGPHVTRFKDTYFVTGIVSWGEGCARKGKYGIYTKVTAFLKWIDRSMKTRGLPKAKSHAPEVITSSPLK
Sequence of Vitamin K-dependent protein C (P04070 43-197 limits assumed): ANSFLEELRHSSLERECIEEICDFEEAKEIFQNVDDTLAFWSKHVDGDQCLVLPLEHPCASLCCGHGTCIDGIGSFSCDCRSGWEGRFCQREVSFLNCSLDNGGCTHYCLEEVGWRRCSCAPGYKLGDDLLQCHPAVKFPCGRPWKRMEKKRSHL
Sequence of Vitamin K-dependent protein C (P04070 212-461 limits assumed): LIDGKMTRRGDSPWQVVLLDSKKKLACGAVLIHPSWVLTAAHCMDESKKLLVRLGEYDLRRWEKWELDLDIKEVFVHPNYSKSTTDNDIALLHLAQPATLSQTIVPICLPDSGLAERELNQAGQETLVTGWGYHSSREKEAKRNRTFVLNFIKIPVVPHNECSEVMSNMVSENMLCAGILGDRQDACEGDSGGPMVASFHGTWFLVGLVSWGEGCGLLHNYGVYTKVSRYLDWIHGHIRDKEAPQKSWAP
Sequence of Serine protease 1 (P07477 whole entry): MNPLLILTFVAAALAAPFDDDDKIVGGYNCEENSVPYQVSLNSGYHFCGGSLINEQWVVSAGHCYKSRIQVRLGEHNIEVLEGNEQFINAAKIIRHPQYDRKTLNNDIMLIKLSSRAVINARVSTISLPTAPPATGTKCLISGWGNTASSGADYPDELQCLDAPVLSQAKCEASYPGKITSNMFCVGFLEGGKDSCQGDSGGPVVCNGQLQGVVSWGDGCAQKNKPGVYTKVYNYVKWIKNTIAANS
Sequence of Kallikrein-1 (P06870 whole entry): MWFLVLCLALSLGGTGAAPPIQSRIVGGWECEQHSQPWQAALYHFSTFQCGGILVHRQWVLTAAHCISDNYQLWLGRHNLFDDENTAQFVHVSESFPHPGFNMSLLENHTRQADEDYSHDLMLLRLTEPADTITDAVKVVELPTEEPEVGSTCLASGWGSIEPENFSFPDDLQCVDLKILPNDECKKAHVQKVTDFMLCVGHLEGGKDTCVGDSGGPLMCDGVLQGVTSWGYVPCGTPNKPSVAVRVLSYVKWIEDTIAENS
Sequence of Tissue-type plasminogen activator (P00750 whole entry): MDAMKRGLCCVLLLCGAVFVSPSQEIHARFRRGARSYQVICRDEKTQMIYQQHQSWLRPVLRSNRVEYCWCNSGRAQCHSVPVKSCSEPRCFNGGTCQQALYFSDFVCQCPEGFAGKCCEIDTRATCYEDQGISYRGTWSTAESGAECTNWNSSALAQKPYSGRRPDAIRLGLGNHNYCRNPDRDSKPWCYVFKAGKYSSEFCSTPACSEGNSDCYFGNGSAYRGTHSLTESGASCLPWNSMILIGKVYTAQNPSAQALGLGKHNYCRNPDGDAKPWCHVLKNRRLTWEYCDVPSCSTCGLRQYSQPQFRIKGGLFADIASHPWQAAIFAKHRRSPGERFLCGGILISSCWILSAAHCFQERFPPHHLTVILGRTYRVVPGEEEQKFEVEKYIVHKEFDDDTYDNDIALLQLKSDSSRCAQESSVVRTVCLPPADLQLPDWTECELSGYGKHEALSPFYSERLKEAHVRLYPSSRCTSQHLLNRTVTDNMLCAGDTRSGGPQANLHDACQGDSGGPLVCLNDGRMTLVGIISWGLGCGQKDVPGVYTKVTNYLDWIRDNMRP

IC50 (Coagulation factor X [1]) [nM] | Activity (Coagulation factor X [2]) [µM] | Structure (SMILES) | further results
16 |  | O=C(Nc1ccc(Cl)cc1C(=O)Nc1ccc(Cl)cn1)c1ccc(-c2cccc(N3CCCCC3)c2)cc1 | 
32 |  | O=C(Nc1ccc(Cl)cc1C(=O)Nc1ccc(Cl)cn1)c1ccc(-c2cccc(N3CCCNCC3)c2)cc1 | 
9.5 | > 5 | N=C(N)NCc1cccc(-c2ccc(C(=O)Nc3ccc(Cl)cc3C(=O)Nc3ccc(Cl)cn3)cc2)c1 | bioavailability [3]: < 1%
67 |  | NCc1ccccc1-c1ccc(C(=O)Nc2ccccc2C(=O)Nc2ccc(Cl)cn2)cc1 | 
 | > 5 | Nc1ccccc1-c1ccc(C(=O)Nc2ccc(Cl)cc2C(=O)Nc2ccc(Cl)cn2)cc1 | Ki (Coagulation factor X [4]): 0.2 nM
2 | > 5 | CN(C)C(=N)c1cccc(-c2ccc(C(=O)Nc3ccc(Cl)cc3C(=O)Nc3ccc(Cl)cn3)cc2)c1 | Ki (Coagulation factor X [4]): 1 nM
370 |  | CC(=O)Nc1ccc(NC(=O)c2ccc(-c3ccccc3S(N)(=O)=O)cc2)c(C(=O)Nc2ccc(Br)cn2)c1 | 
4.1 | > 5 | O=C(Nc1ccc(Cl)cc1C(=O)Nc1ccc(Cl)cn1)c1ccc(-c2ccccc2N2CCNCC2)cc1 | Ki (Coagulation factor X [4]): 1 nM
1.6 | > 5 | N=C(N)c1cccc(-c2ccc(C(=O)Nc3ccc(Cl)cc3C(=O)Nc3ccc(Cl)cn3)cc2)c1 | Ki (Coagulation factor X [4]): 0.7 nM; bioavailability [3]: < 1%
1.9 |  | Nc1cccc(-c2ccc(C(=O)Nc3ccc(Cl)cc3C(=O)Nc3ccc(Cl)cn3)cc2)c1 | 
4.1 |  | O=C(Nc1ccc(Cl)cc1C(=O)Nc1ccc(Cl)cn1)c1ccc(-c2ccccc2N2CCOCC2)cc1 | 
6.7 | 3 | Nc1ccc(NC(=O)c2ccc(-c3ccccc3S(N)(=O)=O)cc2)c(C(=O)Nc2ccc(Cl)cn2)c1 | 
4.1 |  | CNc1ccccc1-c1ccc(C(=O)Nc2ccc(Cl)cc2C(=O)Nc2ccc(Cl)cn2)cc1 | 
0.2 | 1.4 | CN(C)C(=N)c1ccccc1-c1ccc(C(=O)Nc2ccc(Cl)cc2C(=O)Nc2ccc(Cl)cn2)cc1 | Ki (Coagulation factor X [4]): 0.1 nM
6.2 | > 5 | Nc1ccc(C(=O)Nc2ccc(Br)cn2)c(NC(=O)c2ccc(-c3ccccc3S(N)(=O)=O)cc2)c1 | 
60 |  | CN(C)C(=N)c1ccc(-c2ccc(C(=O)Nc3ccc(Cl)cc3C(=O)Nc3ccc(Cl)cn3)cc2)cc1 | 
 | > 5 | CC(=N)NCc1ccccc1-c1ccc(C(=O)Nc2ccc(Cl)cc2C(=O)Nc2ccc(Cl)cn2)cc1 | 
5.3 |  | O=C(Nc1ccc(Cl)cc1C(=O)Nc1ccc(Cl)cn1)c1ccc(-c2cccc(N3CCCC3)c2)cc1 | 
23 |  | CN1CCN(c2cccc(-c3ccc(C(=O)Nc4ccc(Cl)cc4C(=O)Nc4ccc(Cl)cn4)cc3)c2)CC1 | 
5.6 | > 5 | O=C(Nc1ccc(Cl)cc1C(=O)Nc1ccc(Cl)cn1)c1ccc(-c2ccccc2N2CCCNCC2)cc1 | Ki (Coagulation factor X [4]): 1.8 nM
23 | 4.9 | NS(=O)(=O)c1ccccc1-c1ccc(C(=O)Nc2cnccc2C(=O)Nc2ccc(Cl)cn2)cc1 | 
48 | > 5 | NS(=O)(=O)c1ccccc1-c1ccc(C(=O)Nc2ncccc2C(=O)Nc2ccc(Cl)cn2)cc1 | 
22 |  | CN1CCCN(c2cccc(-c3ccc(C(=O)Nc4ccc(Cl)cc4C(=O)Nc4ccc(Cl)cn4)cc3)c2)CC1 | 
7 |  | O=C(Nc1ccc(Cl)cc1C(=O)Nc1ccc(Cl)cn1)c1ccc(-c2cccc(N3CCC(O)CC3)c2)cc1 | 
1.8 |  | O=C(Nc1ccc(Cl)cc1C(=O)Nc1ccc(Cl)cn1)c1ccc(-c2cccc(N3CCC(C(=O)O)CC3)c2)cc1 | 

IC50 (Coagulation factor X [1]) [nM] | Activity (Coagulation factor X [2]) [µM] | Structure (SMILES) | further results
3.4 | > 5 | NS(=O)(=O)c1ccccc1-c1ccc(C(=O)Nc2ccccc2C(=O)Nc2ccc(Br)cn2)cc1 | IC50 (Kallikrein-1): 2100 nM; IC50 [5]: > 10000 nM; IC50 [6]: > 10000 nM; IC50 (Serine protease 1): > 10000 nM; IC50 [7]: > 10000 nM
2.8 |  | O=C(Nc1ccc(Cl)cc1C(=O)Nc1ccc(Cl)cn1)c1ccc(-c2ccccc2N2CCCC2)cc1 | 
4.4 | > 5 | CC(=N)NCc1cccc(-c2ccc(C(=O)Nc3ccc(Cl)cc3C(=O)Nc3ccc(Cl)cn3)cc2)c1 | Ki (Coagulation factor X [4]): 1.8 nM
39 |  | O=C(Nc1ccc(Cl)cc1C(=O)Nc1ccc(Cl)cn1)c1ccc(-c2cccc(N3CCNCC3)c2)cc1 | 
3.5 |  | CN(C)c1cccc(-c2ccc(C(=O)Nc3ccc(Cl)cc3C(=O)Nc3ccc(Cl)cn3)cc2)c1 | 
3.5 | > 5 | CN1CCN(c2ccccc2-c2ccc(C(=O)Nc3ccc(Cl)cc3C(=O)Nc3ccc(Cl)cn3)cc2)CC1 | Ki (Coagulation factor X [4]): 0.9 nM
1 | > 5 | O=C(Nc1ccc(Cl)cc1C(=O)Nc1ccc(Cl)cn1)c1ccc(-c2ccccc2N2CCC(O)CC2)cc1 | Ki (Coagulation factor X [4]): 0.2 nM; bioavailability [3]: 32%
0.7 |  | CC(N)=NCc1ccccc1-c1ccc(C(=O)Nc2ccc(Cl)cc2C(=O)Nc2ccc(Cl)cn2)cc1 | Ki (Coagulation factor X [4]): 0.1 nM; bioavailability [3]: < 1%
1550 |  | CN1CCN(c2ccc(NC(=O)c3ccc(-c4ccccc4S(N)(=O)=O)cc3)c(C(=O)Nc3ccc(Br)cn3)c2)CC1 | 
0.4 | > 5 | O=C(Nc1ccc(Cl)cc1C(=O)Nc1ccc(Cl)cn1)c1ccc(-c2ccccc2N2CCC(C(=O)O)CC2)cc1 | Ki (Coagulation factor X [4]): 0.012 nM
4.6 | 2.8 | Nc1ccc(NC(=O)c2ccc(-c3ccccc3S(N)(=O)=O)cc2)c(C(=O)Nc2ccc(Br)cn2)c1 | 
12 |  | NS(=O)(=O)c1ccccc1-c1ccc(C(=O)NCCC(=O)Nc2ccc(Br)cn2)cc1 | 
 | > 5 | N=C(N)NCc1ccccc1-c1ccc(C(=O)Nc2ccc(Cl)cc2C(=O)Nc2ccc(Cl)cn2)cc1 | 
66 |  | N=C(N)c1ccc(-c2ccc(C(=O)Nc3ccc(Cl)cc3C(=O)Nc3ccc(Cl)cn3)cc2)cc1 | 
18 | 2.2 | NS(=O)(=O)c1ccccc1-c1ccc(C(=O)Nc2ccncc2C(=O)Nc2ccc(Cl)cn2)cc1 | 
6.7 | > 5 | NS(=O)(=O)c1ccccc1-c1ccc(C(=O)Nc2ccccc2C(=O)Nc2ccc(Cl)cn2)cc1 | 
74 |  | O=C(Nc1ccc(Cl)cc1C(=O)Nc1ccc(Cl)cn1)c1ccc(-c2cccc(N3CCOCC3)c2)cc1 | 
2.3 |  | CNc1cccc(-c2ccc(C(=O)Nc3ccc(Cl)cc3C(=O)Nc3ccc(Cl)cn3)cc2)c1 | 
1.2 |  | NC(N)=NCc1ccccc1-c1ccc(C(=O)Nc2ccc(Cl)cc2C(=O)Nc2ccc(Cl)cn2)cc1 | Ki (Coagulation factor X [4]): 0.3 nM; bioavailability [3]: < 1%
26 | > 5 | NS(=O)(=O)c1ccccc1-c1ccc(C(=O)Nc2cccnc2C(=O)Nc2ccc(Cl)cn2)cc1 | 
2.8 |  | O=C(Nc1ccc(Cl)cc1C(=O)Nc1ccc(Cl)cn1)c1ccc(-c2ccccc2N2CCCCC2)cc1 | 
3.1 | > 5 | CN1CCCN(c2ccccc2-c2ccc(C(=O)Nc3ccc(Cl)cc3C(=O)Nc3ccc(Cl)cn3)cc2)CC1 | Ki (Coagulation factor X [4]): 0.8 nM
128 |  | NS(=O)(=O)c1ccccc1-c1ccc(C(=O)Nc2ccc(-n3ccnc3)cc2C(=O)Nc2ccc(Br)cn2)cc1 | 
0.9 | > 5 | CN(C)c1ccccc1-c1ccc(C(=O)Nc2ccc(Cl)cc2C(=O)Nc2ccc(Cl)cn2)cc1 | Ki (Coagulation factor X [4]): 0.1 nM; bioavailability [3]: 100%
